Measured values collected from several papers.
Each line is one published result; the experiments were not run side by side.
Target: Serine/threonine-protein kinase PAK 4 (PAK4, Homo sapiens, UniProt O96013)

SMILES | test | setting | quantity | value
CC/C(=N\NC(=O)NCc1cccc(O)c1)c1ccc(O)c(C)c1O | enzyme activity, inhibitor | 0.1 µM | inhibition | 10.6%
O=C(Nc1cnn(-c2csc(C(=O)NC3COC3)c2)c1)Nc1ccccc1Cl | enzyme activity, inhibitor | 5 µM | remaining activity | 98.9%
O=C(CSc1nc2nccnc2c(=O)n1CCc1ccccc1)Nc1nccs1 | enzyme activity, inhibitor | 10 µM | inhibition | 2%
CCN(CC)CCNC(=O)c1c(C)[nH]c(/C=C2\C(=O)Nc3ccc(F)cc32)c1C | enzyme activity, inhibitor | 0.1 µM | remaining activity | 90%
CN(C(=O)c1ccccc1)c1cc(N(C)c2ccc3c(c2)CCc2ccc(C(=O)NCCN4CCOCC4)cc2C3=O)ccc1F | cell-free assay, competition with immobilised ligand | 1 µM | remaining binding | 83%
CCCS(=O)(=O)Nc1ccc(F)c(C(=O)c2c[nH]c3ncc(-c4ccc(Cl)cc4)cc23)c1F | enzyme activity, inhibitor | 1 µM | inhibition | < 10%
Cc1[nH]c(/C=C2\C(=O)Nc3ccc(F)cc32)c(C)c1C(=O)N[C@H]1CCN(C(=O)N(C)C)C1 | enzyme activity, inhibitor | 0.1 µM | remaining activity | 109%
CCCOc1ccc(OC)c(F)c1C(=O)c1ccc(C(=O)N[C@@H]2CNC[C@H]2NC(=O)c2ccc3[nH]ncc3c2)cc1 | enzyme activity, inhibitor | 10 µM | remaining activity | 90%
Oc1cccc(-c2nc(N3CCOCC3)c3oc4ncccc4c3n2)c1 | enzyme activity, inhibitor | 10 µM | remaining activity | 70%
O=C1Nc2ccc(Cl)cc2C1=Cc1cc(Cl)c(O)c(Cl)c1 | cell-free assay | 0.5 µM | remaining signal | 88.7%
CS(=O)(=O)N1CCCC(NC(=O)[C@H](CCC2CCCCC2)NC(=O)c2ccc(CNc3ncnc4c3nnn4-c3ccccc3)cc2)C1 (stereo partly shown) | cell-free assay, competition with immobilised ligand | 0.1 µM | remaining binding | 100%
Cc1ccc(C(=O)Nc2ccc(CN3CCN(C)CC3)c(C(F)(F)F)c2)cc1C#Cc1cnc2cccnn12 | enzyme activity, inhibitor | 23.5 nM | remaining activity | 91%
Cc1c(NC(=O)c2cc(C(N)=O)nc3cc(F)ccc23)c(C(F)(F)F)nn1Cc1ccc(C(C)(C)C)cc1 | cell-free assay, competition with immobilised ligand | 1 µM | remaining binding | 100%
Nc1ncnc2occ(-c3ccc(NC(=O)Nc4cc(C(F)(F)F)ccc4F)cc3)c12 | cell-free assay, inhibitor | 20 µM | remaining signal | 61%
FC(F)(F)Oc1cccc(-c2cnc3ccc(-c4ccncc4)nn23)c1 | enzyme activity, inhibitor, radiometric | 1 µM | activity vs control | 81%
CNC(=O)c1cc(Oc2ccc(NC(=O)Nc3ccc(Cl)c(C(F)(F)F)c3)cc2)ccn1 | enzyme activity, inhibitor | 10 µM | inhibition | -9%
Cc1cnc(NC2CCOCC2)nc1-n1cnc(C(=O)NC(CN)c2cc(F)cc(Cl)c2)c1 (stereo not shown) | enzyme activity, inhibitor, radiometric | 1 µM | remaining activity | 96%

SMILES | test | setting | quantity | value
COc1cc(Nc2cnc(C#N)c(O[C@H](C)CN(C)C)n2)ncc1-c1cnn(C)c1 | enzyme activity, inhibitor, radiometric | 1 µM | remaining activity | 87%
COc1cccc(CNC(=O)c2nc3scc(COCc4ccc(C(=O)O)cc4)c3c(=O)[nH]2)c1 | cell-free assay, competition with immobilised ligand | 1 µM | remaining binding | 100%
O=C(Nc1cnn(-c2csc(C(=O)NC3COC3)c2)c1)Nc1c(F)cccc1Cl | enzyme activity, inhibitor | 5 µM | remaining activity | 107%
Cc1ccc(NC(=O)c2ccc(C)c(C(F)(F)F)c2)cc1C#Cc1nn(C2CCC(O)CC2)c2ncnc(N)c12 (stereo not shown) | cell-free assay | 10 µM | remaining signal | 88%
CS(=O)(=O)CCNCc1ccc(-c2ccc3ncnc(Nc4ccc(OCc5cccc(F)c5)c(Cl)c4)c3c2)o1 | cell-free assay | 0.5 µM | remaining signal | 89.9%
Cc1ccc(Nc2nccc(N(C)c3ccc4c(C)n(C)nc4c3)n2)cc1S(N)(=O)=O | enzyme activity, inhibitor | 0.3 µM | inhibition | -17%
Nc1nc(NC2CCCCC2)sc1C(=O)c1ccccc1 | enzyme activity, inhibitor | 10 µM | remaining activity | 88%
C[C@@H]1CN(c2cc(-c3n[nH]c4ccc(OC5(C)CC5)cc34)ncn2)C[C@H](C)O1 | cell-free assay, competition with immobilised ligand | 0.1 µM | remaining binding | 97%
Oc1ccc(-c2nc(-c3ccncc3)c(-c3ccc(F)cc3)[nH]2)cc1 | cell-free assay | 0.5 µM | remaining signal | 98.6%
CC(C)(C)c1nc(-c2cccc(NS(=O)(=O)c3c(F)cccc3F)c2F)c(-c2ccnc(N)n2)s1 | enzyme activity, inhibitor, radiometric | 1 µM | remaining activity | 68%
CC(C)(C)C(=O)c1sc(NC2CCCCC2)nc1N | enzyme activity, inhibitor | 10 µM | remaining activity | 88%
O=C1NC(c2ccccn2)Sc2ccccc21 (stereo not shown) | cell-free assay, competition with immobilised ligand | 1 µM | remaining binding | 84%
CCN(CC)CCNC(=O)c1c(C)[nH]c(/C=C2\C(=O)Nc3ccc(F)cc32)c1C | enzyme activity, inhibitor | 10 µM | inhibition | 55%
NS(=O)(=O)c1cc(NC(=O)C2(c3ccccc3Cl)CC2)ccc1Oc1cccc(Cl)c1 | cell-free assay, competition with immobilised ligand | 1 µM | remaining binding | 74%
COc1cc(-c2cc(-c3ccc(N4CCNCC4)cc3)cnc2C)cc(OC)c1OC | enzyme activity, inhibitor | 0.1 µM | inhibition | 1%
c1ccc(N2CCN(Cc3nc4ccccc4[nH]3)CC2)nc1 | cell-free assay, competition with immobilised ligand | 1 µM | remaining binding | 93%
Cc1ccc(C(=O)NCc2ccsc2)cc1C#Cc1cn(C(C)C)c2ncnc(N)c12 | enzyme activity, inhibitor | 1 µM | activity vs control | 102%
